# What was measured:
# Assay type in all cases: cell-based, human
# OVCAR-4 cells = test: Fluorescence cell microscopy, probe uptake; settings: 1 μM probe, 30 min, 37 °C, compared to control probes
# In short: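 OVCAR-4 cells were maintained in RPMI-1640 with 10% FBS, 1% L-glutamine and 0.1 mM NEAA (37 °C, 5% CO2), grown to 70% confluency in chambered slides, then given 1 μM probe in medium for 30 min at 37 °C. After 3 PBS washes, they were fixed in cold 4% PFA (20 min, RT), Hoechst-stained (3 μM, 10 min) and imaged by epifluorescence. Mean intensity: 200-pixel rolling-ball subtraction, auto-threshold, average ± SEM.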
# HT-1080 cells = test: Fluorescence cell microscopy, probe uptake; settings: 1 μM probe, 30 min, 37 °C, compared to control probes
# In short: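 HT-1080 cells were kept in EMEM with 10% FBS, 0.1 mM NEAA, 1.5 g/L bicarbonate, 1 mM pyruvate and 1% pen/strep (37 °C, 5% CO2), then grown to 70% confluency. They were exposed to 1 μM probe in medium for 30 min at 37 °C, washed ×3 with PBS, fixed in cold 4% PFA, Hoechst-stained and imaged (Cy5.5 filter). Intensity: rolling-ball background subtraction, auto-threshold, average ± SEM.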
# A549 cells [1] = test: Colocalization / co-incubation with Cy3-cRGDfK; settings: co-incubation with 1 μM Cy3-cRGDfK, 1 μM probe, 30 min
# In short: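 Live A549 cells at 70% confluency in chambered slides were co-incubated 30 min at 37 °C with 1 μM Cy3-cRGDfK plus 1 μM test compound in medium. They were then PBS-washed ×3, Hoechst-stained (3 μM, 10 min, RT) and imaged by epifluorescence (TxRed and Cy5.5 filters). After 10-pixel rolling-ball background subtraction, Pearson's correlation coefficient was computed and reported as average ± SEM.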
# A549 cells [2] = test: Competitive blocking study of probe uptake; settings: repeated many times using fixed and living cells; excess cRGDfK or Cilengitide
# In short: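 A549 cells at 70% confluency on 8-well slides received 200 μM cRGDfK or 50 μM cilengitide 5 min before the test compound; the blocker stayed during a 30 min, 37 °C incubation with 1 μM test compound. Cells were then PBS-washed ×3, fixed in cold 4% PFA (20 min, RT), Hoechst-stained (3 μM) and imaged. Intensity came from 200-pixel rolling-ball background subtraction and auto-threshold, as average ± SEM.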
substance,measurement,setting,value
DRGDG (bicyclic or more) [SF8(DRGDG)2],probe uptake (mean fluorescence intensity of epifluorescence micrographs),OVCAR-4 cells,Enhanced uptake
same,probe uptake (mean fluorescence intensity of epifluorescence micrographs),HT-1080 cells,Enhanced uptake
same,cell uptake of probe in the presence of Cy3-cRGDfK,A549 cells [1],did not reduce cell uptake
same,cell uptake of probe in competition imaging experiments,A549 cells [2],not reduced

# — PMC8808266 (Photochemistry and photobiology, 2021)
